Data taken from ChEMBL document CHEMBL4480410, “Targeting the MKK7-JNK (Mitogen-Activated Protein Kinase Kinase 7-c-Jun N-Terminal Kinase) Pathway with Covalent Inhibitors” (J Med Chem, 2019).
Values after ≈ are worked out from the molar mass of the structure shown. Active and inactive are the calls of the source. No cut-off for these calls is given here.

What was measured:
[1] = Inhibition of N-terminal His-tagged MKK7 beta1 S273D/T275D double mutant (unknown origin) expressed in insect cells using JNK1 K55M mutant as substrate by ADP-Glo assay; parameters: species or system Homo sapiens
Method in brief: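 ADP-Glo luminescence run per supplier protocol. Kinase: MKK7 beta1 (aa 1-462, TEV-cleavable N-terminal His6 tag, S273D/T275D) expressed in Sf9 insect cells, used at 20 nM. Substrate: JNK1 K55M at 5 µM. Compound dispensed acoustically; read on plate reader.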

[2] = target: T1, Dual specificity mitogen-activated protein kinase kinase 7 (Homo sapiens) (UniProt O14733); assay: Covalent binding affinity to MKK7 (unknown origin) assessed as formation of covalent bond with Cys218 residues by MS/MS analysis
T1 sequence (whole entry): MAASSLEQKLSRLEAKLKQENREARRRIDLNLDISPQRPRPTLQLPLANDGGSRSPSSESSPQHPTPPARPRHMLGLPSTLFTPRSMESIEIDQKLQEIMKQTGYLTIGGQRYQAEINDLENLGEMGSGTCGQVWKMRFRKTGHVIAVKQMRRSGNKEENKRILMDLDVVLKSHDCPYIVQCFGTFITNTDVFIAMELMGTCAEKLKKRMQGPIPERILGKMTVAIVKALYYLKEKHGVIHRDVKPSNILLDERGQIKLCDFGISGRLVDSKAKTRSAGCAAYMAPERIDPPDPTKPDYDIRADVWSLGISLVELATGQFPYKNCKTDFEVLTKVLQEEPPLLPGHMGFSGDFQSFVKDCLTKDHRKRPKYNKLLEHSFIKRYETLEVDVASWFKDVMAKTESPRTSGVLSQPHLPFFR
Method in brief: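 Protein at 1 mg/mL incubated with 2-fold molar excess of compound, 30 min on ice, then denatured and run on 15% SDS gel. Band excised, reduced with 50 mM DTT (1 h, 37 °C), alkylated with 55 mM iodoacetamide (1 h, 20 °C), digested with 0.1 mg/mL trypsin 20 h at 30 °C, acidified with TFA. Analysed by ion-trap MS/MS.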

[3] = target: Epidermal growth factor receptor (Homo sapiens, UniProt P00533); assay: Inhibition of wild type EGFR (unknown origin) by HTRF assay
[4] = target: Epidermal growth factor receptor (Homo sapiens, UniProt P00533, L858R/T790M); assay: Inhibition of EGFR L858R/T790M double mutant (unknown origin) by HTRF assay
[5] = Kinetic solubility of the compound in Hepes buffer at pH 7.4 after 90 mins; assay type: physicochemical; settings: read-out: Kinetic_solubility
Method in brief: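 Compound diluted from 10 mM DMSO stock to 500 µM final in 50 mM Hepes, pH 7.4, shaken 90 min at room temperature. Filtered through 0.2 µm PVDF, then OD scanned 250–500 nm in 10 nm steps. Solubility taken from AUC, normalized to a dilution in acetonitrile.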

[6] = Permeability of the compound assessed as drug flux at 500 uM after 16 hrs by PAMPA; assay type: ADME
Method in brief: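 10 mM DMSO stock diluted to 500 µM final in 50 mM Hepes pH 7.4 on membrane coated with 10% dioleoylphosphatidylcholine, 0.5% cholesterol in dodecane; 16 h room temperature, wet chamber.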

[7] = Apparent permeability across apical to basolateral side in human Caco2 cells at 5 uM after 2 hrs by transwell membrane based assay; assay type: ADME, cell-based; settings: Caco-2
Method in brief: (§1)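 10 mM DMSO stock diluted to 5 µM final in HBSS pH 7.4; 2 h at 37 °C, 5% CO2 on Caco-2 monolayers grown 21 days on transwell membranes.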

[8] = Apparent permeability across basolateral to apical side in human Caco2 cells at 5 uM after 2 hrs by transwell membrane based assay; assay type: ADME, cell-based, Caco-2; settings: caco-2, 2 h, 5 µM; method in brief: as §1
[9] = Apparent permeability across apical to basolateral side in MDCK2-MDR1 cells at 10 uM after 2 hrs by transwell membrane based assay; assay type: ADME, cell-based, Canis lupus familiaris; settings: dog, MDCK-MDR1
Method in brief: (§2)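 Compound at 10 µM in HBSS added to apical or basolateral side of MDCKII-MDR1 monolayer, 2 h at 37 °C. Both sides quantified by LC-MS/MS; Papp A–B or B–A from receiver concentration and volume, time, membrane area and initial donor concentration.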

[10] = Apparent permeability across basolateral to apical side in MDCK2-MDR1 cells at 10 uM after 2 hrs by transwell membrane based assay; assay type: ADME, cell-based, Canis lupus familiaris; settings: dog, MDCK-MDR1; method in brief: as §2
[11] = Stability in human plasma assessed as compound remaining at 5 uM after 1 hr by LC/MS analysis; assay type: ADME, cell-free; settings: read-out: Stability
Method in brief: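 Compound at 5 µM incubated 1 h at 37 °C in human or mouse plasma; percentage remaining quantified by LC/MS.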

[12] = Protein binding in human plasma at 5 uM after 6 hrs by LC/MS analysis; assay type: ADME, cell-free; settings: read-out: PPB (converted)
Method in brief: (§3)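 Equilibrium dialysis of plasma with compound at 5 µM, 6 h at 37 °C; final compound concentrations determined by LC/MS to give percent bound.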

[13] = Protein binding in mouse plasma at 5 uM after 6 hrs by LC/MS analysis; assay type: ADME, cell-free; settings: read-out: PPB (converted); method in brief: as §3
[14] = target: T2, Dual specificity mitogen-activated protein kinase kinase 7 (Mus musculus) (UniProt Q8CE90); assay: Inhibition of MKK7 in mouse DRG cells assessed as reduction in JNK phosphorylation at 1 uM after 2 hrs by Western blot analysis; assay type: cell-based
T2 sequence (whole entry): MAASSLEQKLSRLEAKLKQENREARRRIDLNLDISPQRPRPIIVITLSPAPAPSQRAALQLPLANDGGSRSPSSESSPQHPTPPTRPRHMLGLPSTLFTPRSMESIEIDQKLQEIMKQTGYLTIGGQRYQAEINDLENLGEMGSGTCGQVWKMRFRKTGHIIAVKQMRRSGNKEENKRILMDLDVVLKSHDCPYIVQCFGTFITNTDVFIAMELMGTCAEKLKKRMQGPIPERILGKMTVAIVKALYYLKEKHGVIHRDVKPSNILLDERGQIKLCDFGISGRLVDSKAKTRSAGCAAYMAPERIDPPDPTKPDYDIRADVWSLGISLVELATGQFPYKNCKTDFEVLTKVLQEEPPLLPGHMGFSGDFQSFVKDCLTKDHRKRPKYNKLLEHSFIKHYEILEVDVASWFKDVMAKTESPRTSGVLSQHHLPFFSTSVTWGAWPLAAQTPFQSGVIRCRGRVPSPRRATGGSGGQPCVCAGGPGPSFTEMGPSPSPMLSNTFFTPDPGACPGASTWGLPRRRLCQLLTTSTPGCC
Method in brief: (§4)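 Dissociated DRG neurons plated on laminin for 3 h, medium replaced, compound added for a further 2 h. Neurons lysed in RIPA buffer with phosphatase inhibitors. Western blots probed for phospho-cJun, cJun, phospho-JNK and JNK.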

[15] = target: T2, Dual specificity mitogen-activated protein kinase kinase 7 (Mus musculus); assay: Inhibition of MKK7 in mouse DRG cells assessed as reduction in cJUN phosphorylation at 1 uM after 2 hrs by Western blot analysis; assay type: cell-based; method in brief: as §4

Epidermal growth factor receptor (Homo sapiens, UniProt P00533), sequence (P00533 whole entry): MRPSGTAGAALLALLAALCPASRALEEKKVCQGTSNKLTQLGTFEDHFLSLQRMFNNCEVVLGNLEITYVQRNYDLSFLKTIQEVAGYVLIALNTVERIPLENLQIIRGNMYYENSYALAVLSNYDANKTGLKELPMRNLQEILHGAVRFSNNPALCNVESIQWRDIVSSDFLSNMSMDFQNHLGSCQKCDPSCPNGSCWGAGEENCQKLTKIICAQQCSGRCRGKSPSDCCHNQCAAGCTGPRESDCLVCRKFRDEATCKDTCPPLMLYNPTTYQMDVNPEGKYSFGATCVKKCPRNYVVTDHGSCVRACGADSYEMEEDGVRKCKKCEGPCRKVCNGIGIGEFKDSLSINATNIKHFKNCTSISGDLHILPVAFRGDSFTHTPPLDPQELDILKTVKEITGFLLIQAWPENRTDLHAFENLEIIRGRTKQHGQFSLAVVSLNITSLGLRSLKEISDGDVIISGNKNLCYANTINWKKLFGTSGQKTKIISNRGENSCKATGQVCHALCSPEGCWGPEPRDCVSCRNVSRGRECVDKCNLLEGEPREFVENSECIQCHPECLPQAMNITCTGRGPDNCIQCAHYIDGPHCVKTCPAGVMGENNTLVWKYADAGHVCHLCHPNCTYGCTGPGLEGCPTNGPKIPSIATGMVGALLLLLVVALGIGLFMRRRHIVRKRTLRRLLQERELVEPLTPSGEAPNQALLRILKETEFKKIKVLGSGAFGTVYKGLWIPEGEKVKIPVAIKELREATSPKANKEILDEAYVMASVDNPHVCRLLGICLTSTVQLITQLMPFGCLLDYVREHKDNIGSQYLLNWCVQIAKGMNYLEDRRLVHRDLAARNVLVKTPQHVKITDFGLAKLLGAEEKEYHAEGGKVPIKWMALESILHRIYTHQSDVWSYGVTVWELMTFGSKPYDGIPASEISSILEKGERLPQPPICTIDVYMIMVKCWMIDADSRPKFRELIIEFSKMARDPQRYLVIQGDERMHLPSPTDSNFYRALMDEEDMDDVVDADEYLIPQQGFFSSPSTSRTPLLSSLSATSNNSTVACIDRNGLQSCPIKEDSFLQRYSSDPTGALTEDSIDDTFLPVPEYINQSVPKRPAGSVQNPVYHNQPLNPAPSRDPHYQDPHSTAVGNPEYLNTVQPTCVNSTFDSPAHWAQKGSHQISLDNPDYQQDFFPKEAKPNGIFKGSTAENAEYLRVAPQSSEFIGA
Epidermal growth factor receptor (Homo sapiens, UniProt P00533, L858R/T790M), sequence (P00533 25-1210 T790M/L858R limits assumed): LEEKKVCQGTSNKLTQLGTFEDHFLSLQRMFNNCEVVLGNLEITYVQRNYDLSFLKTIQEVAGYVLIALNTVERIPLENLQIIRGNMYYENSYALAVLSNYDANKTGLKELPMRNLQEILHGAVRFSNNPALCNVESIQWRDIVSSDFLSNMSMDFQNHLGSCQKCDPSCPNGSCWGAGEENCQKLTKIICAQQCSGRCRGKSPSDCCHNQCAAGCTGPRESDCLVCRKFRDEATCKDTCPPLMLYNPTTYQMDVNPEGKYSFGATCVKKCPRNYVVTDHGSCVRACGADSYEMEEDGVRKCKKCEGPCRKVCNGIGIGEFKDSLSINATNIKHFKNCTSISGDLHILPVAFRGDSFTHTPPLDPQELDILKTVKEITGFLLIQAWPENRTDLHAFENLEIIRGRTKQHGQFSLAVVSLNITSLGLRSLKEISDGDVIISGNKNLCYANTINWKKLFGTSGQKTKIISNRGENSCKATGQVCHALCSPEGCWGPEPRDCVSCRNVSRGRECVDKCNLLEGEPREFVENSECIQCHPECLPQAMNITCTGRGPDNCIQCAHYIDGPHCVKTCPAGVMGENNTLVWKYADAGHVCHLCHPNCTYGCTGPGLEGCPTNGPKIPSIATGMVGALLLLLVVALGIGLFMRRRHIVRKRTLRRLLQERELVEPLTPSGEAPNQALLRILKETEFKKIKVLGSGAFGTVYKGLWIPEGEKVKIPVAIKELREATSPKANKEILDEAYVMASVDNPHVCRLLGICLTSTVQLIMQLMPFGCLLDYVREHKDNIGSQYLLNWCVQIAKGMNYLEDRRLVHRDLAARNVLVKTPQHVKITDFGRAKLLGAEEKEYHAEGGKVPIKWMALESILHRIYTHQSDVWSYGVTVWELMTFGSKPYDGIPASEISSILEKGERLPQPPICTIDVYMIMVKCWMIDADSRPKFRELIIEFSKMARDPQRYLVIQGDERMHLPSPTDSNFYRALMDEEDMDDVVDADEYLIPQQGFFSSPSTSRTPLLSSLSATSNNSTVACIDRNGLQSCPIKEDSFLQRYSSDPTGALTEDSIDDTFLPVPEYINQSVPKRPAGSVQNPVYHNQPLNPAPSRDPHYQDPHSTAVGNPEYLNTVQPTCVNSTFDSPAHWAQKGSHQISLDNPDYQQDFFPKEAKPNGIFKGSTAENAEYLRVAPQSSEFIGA

For C#Cc1nn([C@@H]2CCCN(C(=O)C=C)C2)c2ncnc(N)c12, which IC50 [1] is on record?
Its IC50 is 40 nM.

What about the Activity [2] of the same compound?
Its Activity is “Active”.

Which IC50 [1] does the source give for C=CC(=O)N1CCC[C@@H](n2nc(-c3cn(Cc4nc5ccc(Cl)cn5c4Br)nn3)c3c(N)ncnc32)C1 here?
Its IC50 is 669 nM.

And the IC50 [3]?
The IC50 was 85 nM.

What about the IC50 [4] of the same compound?
The IC50 was 104 nM.

With C=CC(=O)N1CCC[C@@H](n2nc(-c3cn(C)c4ccccc34)c3c(N)ncnc32)C1 as the compound, how does the IC50 [1] read?
The IC50 was 302 nM.

Which IC50 [1] does the source give for C=CC(=O)N1CCC[C@@H](n2nc(-c3cn(-c4cc(C(F)(F)F)cnc4C#N)nn3)c3c(N)ncnc32)C1 here?
The IC50 was 788 nM.

What about the IC50 [3] of the same compound?
The IC50 was 6 nM.

What about the IC50 [4] of the same compound?
Its IC50 is 28 nM.

With C=CC(=O)N1CCC[C@@H](n2nc(-c3ccc(Oc4ccccc4)cc3)c3c(N)ncnc32)C1 [IBRUTINIB] as the compound, how does the IC50 [1] read?
The IC50 was 78 nM.

What about the solubility kinetic at 1.5 h [5] of the same compound?
Its solubility kinetic at 1.5 h is 36 µM (≈ 15.9 µg/mL).

And the permeability [6]?
Its permeability is 38%.

What about the Papp A→B at 2 h, 5 µM [7] of the same compound?
The Papp A→B at 2 h, 5 µM was 40 ×10⁻⁶ cm/s.

What about the Papp [8] of the same compound?
The Papp was 0.9 ×10⁻⁶ cm/s.

And the Papp A→B at 2 h, 10 µM [9]?
Its Papp A→B at 2 h, 10 µM is 22 ×10⁻⁶ cm/s.

And the Papp B→A at 2 h, 10 µM [10]?
Its Papp B→A at 2 h, 10 µM is 3 ×10⁻⁶ cm/s.

And the remaining at 1 h, 5 µM [11]?
Its remaining at 1 h, 5 µM is 79.7%.

And the fraction unbound at 6 h, 5 µM [12]?
Its fraction unbound at 6 h, 5 µM is 0.024.

What about the fraction unbound at 6 h, 5 µM [13] of the same compound?
The fraction unbound at 6 h, 5 µM was 0.011.

And the Activity [2]?
The Activity was “Active”.

With CCC(=O)N1CCC[C@@H](n2nc(-c3cn(-c4ccc(C(C)=O)cc4)nn3)c3c(N)ncnc32)C1 as the compound, how does the IC50 [1] read?
Its IC50 is over 10000 nM.

And the IC50 [3]?
The IC50 was 649 nM.

What about the IC50 [4] of the same compound?
The IC50 was 677 nM.

What about the inhibition [14] of the same compound?
Its inhibition is “inactive”.

What about the inhibition [15] of the same compound?
The inhibition was “inactive”.
